ChEMBL document CHEMBL3045119, “Synthesis and fungicidal activity of novel aminophenazine-1-carboxylate derivatives” (J Agric Food Chem, 2010)
In brackets after ≈: the same amount, converted by molar mass.

Tests used:
[1] = system: Botryosphaeria berengeriana; assay: Fungicidal activity against Botryosphaeria berengeriana assessed as inhibition of mycelium growth at 50 ug/mL by mycelium growth rate method; assay type: functional
Summary of the method: (§1)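 Mycelium growth rate method: colony diameters measured once mycelia had grown completely, and the relative inhibition rate (%) calculated from the diameters by formula. Phenazine-1-carboxylic acid ran as control. Values are the average of three replicate results.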

Fusarium graminearum [2] = assay: Fungicidal activity against Fusarium graminearum assessed as inhibition of mycelium growth at 50 ug/mL by mycelium growth rate method; assay type: functional; summary of the method: as §1
Fusarium oxysporum [3] = assay: Fungicidal activity against Fusarium oxysporum assessed as inhibition of mycelium growth at 50 ug/mL by mycelium growth rate method; assay type: functional; summary of the method: as §1
Mycosphaerella arachidis [4] = assay: Fungicidal activity against Mycosphaerella arachidis assessed as inhibition of mycelium growth at 50 ug/mL by mycelium growth rate method; assay type: functional; summary of the method: as §1
Alternaria solani [5] = assay: Fungicidal activity against Alternaria solani assessed as inhibition of mycelium growth at 50 ug/mL by mycelium growth rate method; assay type: functional; summary of the method: as §1
[6] = system: Botryosphaeria berengeriana; assay: Fungicidal activity against Botryosphaeria berengeriana assessed as inhibition of mycelium growth by mycelium growth rate method; assay type: functional, organism-based; summary of the method: as §1
Fusarium graminearum [7] = assay: Fungicidal activity against Fusarium graminearum assessed as inhibition of mycelium growth by mycelium growth rate method; assay type: functional, organism-based; summary of the method: as §1
Fusarium oxysporum [8] = assay: Fungicidal activity against Fusarium oxysporum assessed as inhibition of mycelium growth by mycelium growth rate method; assay type: functional, organism-based; summary of the method: as §1
Mycosphaerella arachidis [9] = assay: Fungicidal activity against Mycosphaerella arachidis assessed as inhibition of mycelium growth by mycelium growth rate method; assay type: functional, organism-based; summary of the method: as §1
Alternaria solani [10] = assay: Fungicidal activity against Alternaria solani assessed as inhibition of mycelium growth by mycelium growth rate method; assay type: functional, organism-based; summary of the method: as §1

Row | SMILES | inhibition at 50 µg/mL [1] | inhibition at 50 µg/mL (Fusarium graminearum [2]) | inhibition at 50 µg/mL (Fusarium oxysporum [3]) | inhibition at 50 µg/mL (Mycosphaerella arachidis [4]) | inhibition at 50 µg/mL (Alternaria solani [5]) | EC50 [6] | EC50 (Fusarium graminearum [7]) | EC50 (Fusarium oxysporum [8]) | EC50 (Mycosphaerella arachidis [9]) | EC50 (Alternaria solani [10])
1 | COC(=O)c1cccc2nc3cc(S(=O)(=O)c4ccc(C)cc4)ccc3nc12 | 8% | 17.5% | 13.5% | 22.2% | 33.3% | – | – | – | – | –
2 | CCCCOC(=O)c1cccc2nc3c(NC(=O)CCCCl)c([N+](=O)[O-])ccc3nc12 | 37.1% | 51.5% | 16% | 11.1% | 17.4% | – | – | – | – | –
3 | COC(=O)c1cccc2nc3c(C(=O)CCCCl)cccc3nc12 | 41.1% | 25% | 0% | 0% | 13.8% | – | – | – | – | –
4 | COC(=O)c1cccc2nc3cc(C(=O)C(Cl)(Cl)Cl)ccc3nc12 | 21.8% | 4.8% | 5.3% | 12% | 0% | – | – | – | – | –
5 | CCCOC(=O)c1cccc2nc3c(N)cccc3nc12 | 57.1% | 43.6% | 36.7% | 30% | 46.7% | – | – | – | – | –
6 | CCCOC(=O)c1cccc2nc3cc(N)c(OCCC)cc3nc12 | 26.5% | 20% | 0% | 21.7% | 20% | – | – | – | – | –
7 | COC(=O)c1cccc2nc3c(S(=O)(=O)c4ccccc4[N+](=O)[O-])cccc3nc12 | 28.6% | 43.2% | 0% | 0% | 3.4% | – | – | – | – | –
8 | COC(=O)c1cccc2nc3c(C(=O)c4ccc(Cl)cc4Cl)cccc3nc12 | 10.7% | 27.3% | 7.1% | 0% | 3.4% | – | – | – | – | –
9 | Nc1ccc2nc3cccc(C(=O)O)c3nc2c1 | 9.6% | 33.9% | 6.9% | 11.5% | 5.9% | – | – | – | – | –
10 | CCOC(=O)c1cccc2nc3cc(N)ccc3nc12 | 44.2% | 11.3% | 31% | 7.7% | 29.4% | – | – | – | – | –
11 | COC(=O)c1cccc2nc3c(C(=O)CCc4ccccc4)cccc3nc12 | 31.4% | 30.3% | 28% | 0% | 4.3% | – | – | – | – | –
12 | COC(=O)c1cccc2nc3cc(C(C)=O)ccc3nc12 | 3.9% | 12.7% | 0% | 0% | 3.3% | – | – | – | – | –
13 | COC(=O)c1cccc2nc3cc(S(=O)(=O)c4ccc([N+](=O)[O-])cc4)ccc3nc12 | 18.2% | 0% | 15.8% | 8% | 6.5% | – | – | – | – | –
14 | CCCCOC(=O)c1cccc2nc3cc(N)c(OCCCC)cc3nc12 | 25.5% | 23.6% | 0% | 13% | 13.3% | – | – | – | – | –
15 | CCCCOC(=O)c1cccc2nc3cc(N)ccc3nc12 | 29.6% | 7.3% | 13.3% | 17.4% | 43.3% | – | – | – | – | –
16 | CCCCOC(=O)c1cccc2nc3c([N+](=O)[O-])c(N)ccc3nc12 | 16.1% | 25% | 17.9% | 12.5% | 17.2% | – | – | – | – | –
17 | CCOC(=O)c1cccc2nc3c(N)cccc3nc12 | 100% | 41.8% | 33.3% | 32% | 51% | 4.44 µg/mL (≈ 16.6 µM) | > 50 µg/mL | > 50 µg/mL | > 50 µg/mL | 40.1 µg/mL (≈ 150 µM)
18 | COC(=O)c1cccc2nc3cc(C(=O)COC(C)=O)ccc3nc12 | 1.8% | 4.8% | 5.3% | 4% | 6.5% | – | – | – | – | –
19 | O=C(O)c1cccc2nc3ccccc3nc12 [PHENAZINE-1-CARBOXYLIC ACID] | 100% | 43.1% | 65.4% | 92.3% | 100% | 3.58 µg/mL (≈ 16 µM) | > 50 µg/mL | 14.9 µg/mL (≈ 66.5 µM) | 13.2 µg/mL (≈ 58.9 µM) | 18.5 µg/mL (≈ 82.5 µM)
20 | COC(=O)c1cccc2nc3c(N)cccc3nc12 | 100% | 36.3% | 40% | 26.9% | 100% | 3 µg/mL (≈ 11.8 µM) | > 50 µg/mL | > 50 µg/mL | > 50 µg/mL | 20.5 µg/mL (≈ 81.1 µM)

Row | SMILES | inhibition at 50 µg/mL [1] | inhibition at 50 µg/mL (Fusarium graminearum [2]) | inhibition at 50 µg/mL (Fusarium oxysporum [3]) | inhibition at 50 µg/mL (Mycosphaerella arachidis [4]) | inhibition at 50 µg/mL (Alternaria solani [5]) | EC50 [6] | EC50 (Fusarium graminearum [7]) | EC50 (Fusarium oxysporum [8]) | EC50 (Mycosphaerella arachidis [9]) | EC50 (Alternaria solani [10])
21 | Nc1ccc2nc3c(C(=O)O)cccc3nc2c1 | 4.9% | 1.6% | 2.7% | 11.1% | 5.1% | – | – | – | – | –
22 | COC(=O)c1cccc2nc3cc(N)ccc3nc12 | 25% | 15.1% | 10.8% | 0% | 33.3% | – | – | – | – | –
23 | CCCCOC(=O)c1cccc2nc3c(C(=O)CCCCl)cccc3nc12 | 0% | 0% | 10.7% | 8.3% | 6.1% | – | – | – | – | –
24 | COC(=O)c1cccc2nc3c(NC(=O)CCCCl)c([N+](=O)[O-])ccc3nc12 | 34.4% | 40.4% | 16.3% | 35% | 20.5% | – | – | – | – | –
25 | CCCCOC(=O)c1cccc2nc3c(N)c([N+](=O)[O-])cc([N+](=O)[O-])c3nc12 | 42.9% | 53% | 24% | 5.6% | 17.4% | – | – | – | – | –
26 | CCCCOC(=O)c1cccc2nc3cc(OCCCC)c(N)cc3nc12 | 34.3% | 42.4% | 20% | 16.7% | 17.4% | – | – | – | – | –
27 | COC(=O)c1cccc2nc3cc(C(=O)CCc4ccccc4)ccc3nc12 | 0% | 2.4% | 11.1% | 2.6% | 19.1% | – | – | – | – | –
28 | COC(=O)c1cccc2nc3c(S(=O)(=O)c4ccc([N+](=O)[O-])cc4)cccc3nc12 | 17.9% | 31.8% | 17.9% | 25% | 13.8% | – | – | – | – | –
29 | Nc1cccc2nc3c(C(=O)O)cccc3nc12 | 19.2% | 12.9% | 13.8% | 7.7% | 0% | – | – | – | – | –
30 | COC(=O)c1cccc2nc3cc(C(=O)c4ccc(Cl)cc4Cl)ccc3nc12 | 0% | 0% | 7.1% | 0% | 3% | – | – | – | – | –
31 | CCCOC(=O)c1cccc2nc3ccc(N)cc3nc12 | 48.6% | 27.3% | 33.3% | 20% | 20.2% | – | – | – | – | –
32 | COC(=O)c1cccc2nc3cc(C(=O)CCCCl)ccc3nc12 | 0% | 36.8% | 0% | 7.7% | 37.7% | – | – | – | – | –
33 | CCCCOC(=O)c1cccc2nc3ccc(N)cc3nc12 | 34.3% | 23.6% | 26.7% | 24% | 23.3% | – | – | – | – | –
34 | CCCCOC(=O)c1cccc2nc3c(N)cccc3nc12 | 15.6% | 2.7% | 21.4% | 8.3% | 24.2% | – | – | – | – | –
35 | COC(=O)c1cccc2nc3ccc(N)cc3nc12 | 37.1% | 18.2% | 23.3% | 4% | 10% | – | – | – | – | –
36 | CCCOC(=O)c1cccc2nc3cc(N)ccc3nc12 | 19.6% | 25.5% | 10% | 26.1% | 16.7% | – | – | – | – | –
37 | COC(=O)c1cccc2nc3c(N)c([N+](=O)[O-])cc([N+](=O)[O-])c3nc12 | 50% | 57.6% | 32% | 22.2% | 21.7% | – | – | – | – | –
38 | CCOC(=O)c1cccc2nc3cc(N)c(OCC)cc3nc12 | 26.9% | 14.5% | 6.9% | 11.5% | 17.6% | – | – | – | – | –
39 | CCOC(=O)c1cccc2nc3ccc(N)cc3nc12 | 51.4% | 20% | 16.7% | 12% | 20% | – | – | – | – | –
